VLA-4 inh = inhibition in a human VLA-4 binding assay; P13612; VLA-4 expressing cells, ligand binding flow cytometry; inhibition, % (about 7 µM as worked out from the volumes in the protocol); 0.2% of 330,000 active; AID 2557; in the data active = inhibition above about 50%
ABCB6 inh 2 = blocks the human ABCB6 transporter; Q9NP58; K562-ABCB6 porphyrin accumulation, flow cytometry, 1 h; stronger effect = lower value; fluorescence ratio to DMSO, % at 10 µM; 0.19% of 360,000 active;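 active = fluorescence ratio to DMSO below 75%, the collection mean minus 3 SD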;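 note: signal is porphyrin accumulated inside mitochondria; 100% equals median channel fluorescence of DMSO control wells; lower ratio means ABCB6 inhibition with less porphyrin fluorescence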
Exocytosis inh = blocks lytic granule exocytosis; 0.66% of 360,000 active; TALL-104 LAMP-1 surface exposure, flow cytometry; cells stimulated with thapsigargin and PMA; inhibition, % at 10 µM;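 active = inhibition above about 55%, limit read from the data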
DAGLB inh = diacylglycerol lipase beta (human) inhibition. HEK293T DAGLB membrane lysate, EnzChek fluorogenic substrate. inhibition, % at 5.17 µM. 0.059% of 340,000 active. AID 504411; in the data active = inhibition above about 34%;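 note: 0% = enzyme with vehicle and 100% = wells lacking enzyme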
MT1-MMP act inh = inhibitors of human MT1-MMP activation. P50281. HT1080 RFP-PRO-GFP cells, GFP/RFP ratio fluorescence, overnight; percent of plate control window, DMSO zero. GFP/RFP ratio change, % at 20 µM. 0.061% of 360,000 active;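 active = GFP/RFP ratio change of at least 30% with cell ATP level not reduced by more than half and red fluorescence within 50% of control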
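Assay system: HT1080 cells carrying an RFP-PRO-GFP reporter | Dosing: Single dose of 20 µM compound, 1% DMSO final | Incubation: Cells overnight before dosing, compound overnight, 37 °C, 5% CO2 | Evaluation: GFP/RFP fluorescence ratio | Control set: DMSO and RFP-L50D-GFP cell wells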
FGF22 binding-1 = binders of recombinant human FGF22 by thermal shift; Q9HCT0; SYPRO orange fluorescence; percent of sucrose octasulfate shift, DMSO zero; activity (Tm shift, normalised), % at 9.99 µM; 1.5% of 340,000 active; AID 651658;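 active = mean Tm shift, scaled 0 neutral to 100 positive control, at about 1.3% or above, every replicate too, limit read from the data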
Target sequence (Q9HCT0 whole entry, looked up): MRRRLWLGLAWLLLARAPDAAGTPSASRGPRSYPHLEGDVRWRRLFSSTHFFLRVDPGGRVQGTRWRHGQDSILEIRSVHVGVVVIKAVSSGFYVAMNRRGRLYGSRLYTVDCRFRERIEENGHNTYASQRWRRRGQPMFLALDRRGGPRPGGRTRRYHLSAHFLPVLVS
MT1-MMP conf = blocks activation of human MT1-MMP in validation testing; 10% of 200 active; HT1080 RFP-PRO-GFP cells, GFP and RFP fluorescence ratio, overnight; inhibition, % at 20 µM; shares compounds with MT1-MMP act inh;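 active = inhibition of at least 50% in the primary cell screen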
FGF22 binding-2 = binds human FGF22 shifting its melting temperature; shares compounds with FGF22 binding-1; 2% of 1,000 active; recombinant FGF22 thermal shift, SYPRO orange fluorescence; thermal shift activity, °C (ΔTm) at 38 µM;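 active = fitted rise in melting shift crosses a set limit at or below the top valid dose tested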
SYPRO no-protein = compound-only SYPRO artifact for FGF22 binders | shares compounds with FGF22 binding-1 | compound-only SYPRO orange thermal shift counter-screen, no protein | AC50, µM (doses to about 38 µM) | 2% of 1,000 active;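 active = rising signal whose fitted curve reaches the 0.54 level within the top valid dose, showing a melting point, actives reach about 13 µM in these data; inactive = the rest, including activity in the opposite direction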; note: value is where the raw curve crosses a fixed level and not half-maximal
Exocytosis CP01 = lytic granule exocytosis inhibition; inhibition, % at 10 µM; 11% of 1,500 active; TALL-104 cells, LAMP-1 externalization, flow cytometry; stimulated with PMA plus thapsigargin; shares compounds with Exocytosis inh; in the data active = inhibition above about 60%;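 note: 0% = stimulated vehicle wells and 100% = unstimulated wells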
The depositor's hits bear a star; [ ] = dose if it differs, or a comment. Hits are enriched below; roughly 2% of the tested compounds scored in any of these assays.

What do the screens show for `O=C(Cc1cccnc1)N1CCCCN2[C@H](CO)[C@@H](c3ccc(/C=C/c4ccccc4)cc3)[C@@H]2C1`?
FGF22 binding-1: -0.4

How did O=C1NC(=O)N(c2ccccc2)C(=O)/C1=C/C=C/c1ccco1 do in these assays?
VLA-4 inh: 27.5; ABCB6 inh 2: 100.0; Exocytosis inh: 19.1; DAGLB inh: 1.2; MT1-MMP act inh: -11.4; FGF22 binding-1: 0.2

What do the screens show for `O=C(Cc1ccccn1)N1CCCCN2[C@H](CO)[C@H](c3ccc(C#Cc4ccccc4)cc3)[C@H]2C1`?
FGF22 binding-1: 0.2

Results for CN1C(=O)C(=Cc2coc3ccccc3c2=O)C(=O)N(C)C1=O ?
VLA-4 inh: -1.6; ABCB6 inh 2: 105.0; Exocytosis inh: 0.1; DAGLB inh: 1.9; MT1-MMP act inh: -3.0; FGF22 binding-1: -0.1

Results for COc1ccc2c(c1O)-c1c(OC)c(OC)cc3c1[C@H](C2)N(C)CC3 ?
VLA-4 inh: 14.0; ABCB6 inh 2: 99.0; Exocytosis inh: -1.9; DAGLB inh: 2.5; MT1-MMP act inh: 0.6; FGF22 binding-1: -0.4

What do the screens show for `COc1ccc(-c2ccc([C@H]3[C@@H](CO)N4CCCCN(C(=O)Cc5ccccc5)C[C@@H]34)cc2)cc1`?
FGF22 binding-1: 0.2

Results for OCCNc1c2c(nc3ccccc13)CCCC2 ?
VLA-4 inh: 8.0; ABCB6 inh 2: 93.0; Exocytosis inh: -2.2; DAGLB inh: 0.3; MT1-MMP act inh: -6.5

Results for CCCN1CCc2cccc3c2[C@H]1Cc1ccc(O)c(O)c1-3 ?
VLA-4 inh: 10.2; ABCB6 inh 2: 102.0; Exocytosis inh: 101.1*; DAGLB inh: 9.9; MT1-MMP act inh: 3.1; Exocytosis CP01: 26.9

Results for CNc1ccc2nc3ccccc3[n+](C)c2c1 ?
VLA-4 inh: -85.4; ABCB6 inh 2: 143.0; Exocytosis inh: 23.0; DAGLB inh: 3.8; MT1-MMP act inh: 67.3*; FGF22 binding-1: -0.1; MT1-MMP conf: 49.2

Results for CN(C)Cc1c[nH]c2ccccc12 ?
VLA-4 inh: 3.4; ABCB6 inh 2: 101.0; Exocytosis inh: 1.8; DAGLB inh: -0.6; MT1-MMP act inh: -1.0; FGF22 binding-1: 18.6*; FGF22 binding-2: 0.045; SYPRO no-protein: inactive

Results for Cc1cc(OCC(=O)NC(Cc2ccc(Cl)cc2)C(=O)O)c2c3c(c(=O)oc2c1)CCC3 (stereo not given) ?
VLA-4 inh: -4.8; ABCB6 inh 2: 98.0; Exocytosis inh: 13.0; DAGLB inh: 4.7; MT1-MMP act inh: -0.4; FGF22 binding-1: 1.7*; FGF22 binding-2: -0.155; SYPRO no-protein: inactive

What do the screens show for `CC=Cc1ccc2n(c1=O)C[C@H]1[C@H](CO)[C@@H](C(=O)OC)[C@@H]2N1C(=O)CC1CC1` (mixture of isomers)?
FGF22 binding-1: 0.2

What do the screens show for `O=C(Cc1ccncc1)N1CCCCN2[C@H](CO)[C@H](c3ccc(-c4ccncc4)cc3)[C@@H]2C1`?
FGF22 binding-1: -0.6

Results for O=C(NCCN1CCC2(CC1)C(=O)NCN2c1ccccc1)c1ccc2ccccc2c1 ?
FGF22 binding-1: 1.9*; FGF22 binding-2: 0.034; SYPRO no-protein: inactive

Results for C/C(=N\N1CCCCCC1)c1c(O)n(-c2ccc(Cl)cc2)c(=O)[nH]c1=O ?
VLA-4 inh: -179.1; ABCB6 inh 2: 102.0; Exocytosis inh: 1.7; DAGLB inh: -2.7; MT1-MMP act inh: -0.1; FGF22 binding-1: 0.0

Results for CN1/C(=C\C=C2C(=O)NC(=O)NC2=O)C(C)(C)c2ccccc21 ?
VLA-4 inh: 0.0; ABCB6 inh 2: 104.0; Exocytosis inh: -0.1; DAGLB inh: -27.6; MT1-MMP act inh: -135.7; FGF22 binding-1: -0.2

Results for Cc1ccccc1-n1c(O)c(/C=N/NC(=O)c2ccccc2O)c(=O)[nH]c1=S ?
VLA-4 inh: -2.3; ABCB6 inh 2: 99.0; Exocytosis inh: -4.5; DAGLB inh: 5.6; MT1-MMP act inh: 6.7; FGF22 binding-1: 1.8*; FGF22 binding-2: -0.058; SYPRO no-protein: inactive

How did CC(=O)Nc1ccc(S(=O)(=O)N2Cc3ccccc3-n3nncc3C2)cc1 do in these assays?
ABCB6 inh 2: 103.0; Exocytosis inh: -1.9; DAGLB inh: -1.4; MT1-MMP act inh: 1.0; FGF22 binding-1: 23.2*; FGF22 binding-2: 0.117; SYPRO no-protein: inactive

Results for C[n+]1c2ccccc2nc2ccc(NCCO)cc21 ?
VLA-4 inh: -32.5; ABCB6 inh 2: 127.0; Exocytosis inh: -9.0; DAGLB inh: 1.0; MT1-MMP act inh: 55.1*; FGF22 binding-1: 0.0; MT1-MMP conf: 37.6

How did CN1C(=O)C(=Cc2ccc(Sc3ccccc3)o2)C(=O)N(C)C1=O do in these assays?
VLA-4 inh: 2.0; ABCB6 inh 2: 94.0; Exocytosis inh: 48.8; DAGLB inh: 7.3; MT1-MMP act inh: 32.7*; FGF22 binding-1: -0.2; MT1-MMP conf: 3.3

Results for c1cncc(-c2ccc(C3[C@H]4CNC[C@@H]3N4CC3CC3)cc2)c1 (stereo not given in full) ?
FGF22 binding-1: 0.0

What do the screens show for `C=CCN(CC=C)Cc1c[nH]c2ccccc12`?
VLA-4 inh: -6.1; FGF22 binding-1: 0.5

What do the screens show for `N#Cc1cccc(-c2ccc([C@@H]3[C@@H](CO)N4CCCCN(C(=O)Cc5ccccc5)C[C@@H]34)cc2)c1`?
FGF22 binding-1: -0.1

Results for CC1([N+](=O)[O-])COP(=O)(NC2CC2)OC1 (stereo not given) ?
ABCB6 inh 2: 89.0; Exocytosis inh: 7.2; DAGLB inh: 0.0; MT1-MMP act inh: 1.4; FGF22 binding-1: 46.4*; SYPRO no-protein: inactive

How did COc1cccc(-c2ccc([C@@H]3[C@@H](CO)N4CCCCN(C(=O)Cc5ccncc5)C[C@@H]34)cc2)c1 do in these assays?
FGF22 binding-1: 1.4*; FGF22 binding-2: 0.065[42 µM]; SYPRO no-protein: inactive

Results for O=C(Nc1ccccc1)c1cccn(Cc2ccccc2)c1=O ?
VLA-4 inh: 0.1; ABCB6 inh 2: 97.0; Exocytosis inh: 2.7; DAGLB inh: -5.5; MT1-MMP act inh: -10.1; FGF22 binding-1: 1.4*; FGF22 binding-2: -0.159; SYPRO no-protein: inactive

How did CC=Cc1ccc2n(c1=O)C[C@H]1[C@H](CO)[C@@H](C(=O)N(C)C)N[C@@H]21 (mixture of isomers) do in these assays?
FGF22 binding-1: 1.7*; FGF22 binding-2: 0.031; SYPRO no-protein: inactive
